# Measurements from ChEMBL document CHEMBL1138880, “Synthesis of DNA-directed pyrrolidinyl and piperidinyl confined alkylating chloroalkylaminoanthraquinones: potential for development of tumor-selective N-oxides” (J Med Chem, 2006).
# pIC50: −log10 of the molar value. Calls of active or inactive are those of the source. The calls are words filed in the database; no cut-off is given here.
# What was measured:
# A2780 [1] = test: Inhibition of A2780 cell growth; type: functional, cell-based; conditions: Homo sapiens
# A2780 [2] = test: Inhibition of Doxorubicin-resistant A2780 cell growth; type: functional, cell-based; conditions: Homo sapiens
# A2780 [3] = test: Inhibition of cisplatin-resistant A2780 cell growth; type: functional, cell-based; conditions: Homo sapiens
# Nucleic Acid [4] = test: Induction of DNA unwinding by agarose gel based supercoiled plasmid pBR322 DNA mobility assay; type: nucleic-acid assay
# How it was run: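 Circular supercoiled pBR322 (250 ng) with compound in reaction buffer (Tris-HCl pH 7.9, NaCl, KCl, MgCl2, EDTA, BSA, ATP), 30 °C for 15 min; stopped, run on 0.8% agarose in 1× TAE at 100 V for 3 h, EtBr-stained 30 min, visualized under UV.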
# A2780 [5] = test: Resistance factor, IC50 for A2780/cp70 cells/ IC50 for A2780 cells; type: functional, Homo sapiens
# Nucleic Acid [6] = test: Alkylation of DNA at 10 uM after 24 hrs by Taq polymerase stop assay; type: nucleic-acid assay
# How it was run: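 Linearised pBR322 was treated with drug for 24 h; the screening range was 1 nM-10 µM. Treated DNA was extended with labelled SRM primer and Taq polymerase over 30 cycles (95 °C 1 min, 58 °C 1 min, 74 °C). Products were run on a denaturing gel in TBE at 55 °C with mechlorethamine and untreated DNA, then autoradiographed to map guanine alkylation sites.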
# Nucleic Acid [7] = test: Ability to interstand cross-link DNA upto 100 uM by agarose gel cross-link assay; type: nucleic-acid assay
# How it was run: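 Agarose gel interstrand cross-link assay on linearised, 5′-end 32P-labelled pBR322 in TEOA buffer at 37 °C. Drug was tested across concentrations up to 100 µM and times up to 24 h. DNA was strand-separated at 95 °C, then run on 0.8% agarose and autoradiographed.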
# A2780 [8] = test: Resistance factor, IC50 for A2780 AD cells/ IC50 for A2780 cells; type: functional, Homo sapiens
# [9] = system: Panel NCI-60 (60 carcinoma cell lines); test: Cytotoxicity against NCI60 cell line; type: functional; conditions: Homo sapiens
# Nucleic Acid [10] = test: Ability to interstand cross-link DNA by agarose gel cross-link assay; type: nucleic-acid assay
# How it was run: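 Linearised, 5′-end 32P-labelled pBR322 DNA (~100 ng) incubated with drug (0.01-10 µM final) in TEOA buffer at 37 °C for 1 h, then stopped. DNA was precipitated, heat-denatured in strand separation buffer (95 °C, 2 min), run on 0.8% agarose at 40 V overnight and autoradiographed. Cross-linked DNA was quantified by densitometry as the mean of three replicates.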
Compound,pIC50 (A2780 [1]),pIC50 (A2780 [2]),pIC50 (A2780 [3]),Activity (Nucleic Acid [4]),Ratio IC50 (A2780 [5]),Activity (Nucleic Acid [6]),Activity (Nucleic Acid [7]),Ratio IC50 (A2780 [8]),GI50 [9] [nM],Activity (Nucleic Acid [10])
O=C1c2c(O)ccc(O)c2C(=O)c2c(NCC[N+]3([O-])CCCCC3CCl)ccc(NCC[N+]3([O-])CCCCC3CCl)c21 (stereo not drawn),< 6.00,< 6.00,< 6.00,inactive,,,,,,
O=C1c2ccccc2C(=O)c2c(NCCN3CCCC3CCl)cccc21 (stereo not drawn),< 6.00,< 6.00,< 6.00,,,,,,,
O=C1c2c(O)ccc(O)c2C(=O)c2c(NCCN3CCCC(CO)C3)ccc(NCCN3CCCC(CO)C3)c21 (stereo not drawn),7.15,< 6.00,7.15,,1,,,,,
O=C1c2c(O)ccc(O)c2C(=O)c2c(NCCN3CCCC(CCl)C3)ccc(NCCN3CCCC(CCl)C3)c21 (stereo not drawn),< 6.00,< 6.00,< 6.00,,,inactive,inactive,,,
CN(C)CCNc1ccc(NCCN2C(CCl)CCCC2CCl)c2c1C(=O)c1c(O)ccc(O)c1C2=O (stereo not drawn),7.62,6.97,6.45,,14.9,,,4.4,,
O=C1c2c(O)ccc(O)c2C(=O)c2c(NCCN3CCCCC3)ccc(NCCN3CCCCC3)c21,< 6.00,< 6.00,< 6.00,,,,,,,
CN(C)CCNc1ccc(NCCN2CCCCC2CCl)c2c1C(=O)c1c(O)ccc(O)c1C2=O (stereo not drawn),7.40,7.04,7.16,,1.7,,,2.3,,
CN(C)CCNc1ccc(NCCN2CCC(Cl)CC2)c2c1C(=O)c1c(O)ccc(O)c1C2=O,6.24,6.37,6.27,,0.9,inactive,,0.7,,
O=C1c2c(O)ccc(O)c2C(=O)c2c(NCCN3CCCCC3CO)ccc(NCCN3CCCCC3CO)c21 (stereo not drawn),6.13,< 6.00,< 6.23,,0.9,,,,,
O=C1c2c(O)ccc(O)c2C(=O)c2c(NCCN3CCCCC3CCl)ccc(NCCN3CCCCC3CCl)c21 (stereo not drawn),6.75,< 6.00,< 6.00,,,,,,,Time-dependent effect

# More lines, main results first:
pIC50 (A2780 [1]),pIC50 (A2780 [2]),pIC50 (A2780 [3]),Activity (Nucleic Acid [4]),Compound,Ratio IC50 (A2780 [5]),Activity (Nucleic Acid [6]),Activity (Nucleic Acid [7]),Ratio IC50 (A2780 [8]),GI50 [9] [nM],Activity (Nucleic Acid [10])
8.12,7.21,8.52,,COc1cccc2c1C(=O)c1c(O)c3c(c(O)c1C2=O)C[C@@](O)(C(=O)CO)C[C@@H]3O[C@H]1C[C@H](N)[C@H](O)[C@H](C)O1 [DOXORUBICIN],0.4,,,8.1,,
8.05,7.12,7.20,,CN(C)CCNc1ccc(NCCN2CCCC(Cl)C2)c2c1C(=O)c1c(O)ccc(O)c1C2=O (stereo not drawn),7,,,8.3,182,
7.17,6.47,7.02,,CN(C)CCNc1ccc(NCCN2CCC(Cl)C2)c2c1C(=O)c1c(O)ccc(O)c1C2=O (stereo not drawn),1.4,,,5,,
< 6.00,< 6.00,< 6.00,,O=C1c2ccccc2C(=O)c2c(NCCN3CCCC3CO)cccc21 (stereo not drawn),,,,,,
7.54,6.53,7.10,,CN(C)CCNc1ccc(NCCN2CCCC2CCl)c2c1C(=O)c1c(O)ccc(O)c1C2=O (stereo not drawn),2.7,,,10.1,96,
